The text below walks through data of ChEMBL document CHEMBL1127563, “Novel acyl-CoA:cholesterol acyltransferase inhibitors. Synthesis and biological activity of 3-quinolylurea derivatives” (J Med Chem, 1994).

Broadly, the IC50 is the concentration at which inhibition is half-maximal. What is called inhibition is how much of the control response was suppressed. A higher inhibition goes with a strong effect.

Experiment [1] addresses T1, Sterol O-acyltransferase 1 (Rattus norvegicus, UniProt O70536).
T1 sequence (O70536 whole entry): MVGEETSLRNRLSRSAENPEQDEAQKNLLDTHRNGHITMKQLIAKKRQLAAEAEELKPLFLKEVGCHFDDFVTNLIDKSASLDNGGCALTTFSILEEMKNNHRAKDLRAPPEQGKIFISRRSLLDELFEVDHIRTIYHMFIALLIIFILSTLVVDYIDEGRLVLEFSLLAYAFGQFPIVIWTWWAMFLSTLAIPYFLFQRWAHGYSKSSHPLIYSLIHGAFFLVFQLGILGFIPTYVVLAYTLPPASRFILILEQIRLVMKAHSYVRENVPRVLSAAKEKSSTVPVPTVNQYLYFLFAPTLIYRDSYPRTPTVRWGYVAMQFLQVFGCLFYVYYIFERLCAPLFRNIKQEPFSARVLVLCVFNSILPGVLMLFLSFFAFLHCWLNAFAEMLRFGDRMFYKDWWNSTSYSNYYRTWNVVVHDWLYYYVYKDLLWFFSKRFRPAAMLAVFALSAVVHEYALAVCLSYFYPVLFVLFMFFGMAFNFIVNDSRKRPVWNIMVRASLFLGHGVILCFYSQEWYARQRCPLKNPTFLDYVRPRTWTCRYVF
In words: Inhibitory activity against acyl coenzyme A:cholesterol acyltransferase in rat microsomes. The arrangement: species or system Microsome. The method, boiled down:
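Rat intestinal mucosal microsomes (male Sprague–Dawley, 6 weeks), 0.2 mg protein preincubated at 37 °C for 15 min in 0.154 M phosphate buffer with fatty-acid-free BSA and compound in DMSO; cholesteryl ester formation from [1-14C]oleoyl-CoA and endogenous cholesterol by scintillation counting. IC50 from inhibition curves.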

In experiment [2] the target is T2, Sterol O-acyltransferase 1 (Rattus norvegicus) (UniProt O70536).
T2 sequence (whole entry): T1 sequence (O70536 whole entry)
In words: Inhibitory activity against acyl coenzyme A:cholesterol acyltransferase at 10 e-6 M in rat microsomes. Particulars: Microsome. The essentials:
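Intestinal mucosal microsomes from male 6-week-old Sprague–Dawley rats (100800g pellet); 0.2 mg protein preincubated 15 min at 37 °C in 0.154 M phosphate buffer with fatty-acid-free BSA, compound in DMSO added before preincubation at 1 μM final. Labeled cholesteryl ester from [1-14C]oleoyl-CoA and endogenous cholesterol, scraped and scintillation counted; % inhibition.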

Experiment [3] relates to Cricetinae gen. sp. In words: Plamsa cholesterol leval was measured in hamsters at 0.0001% cholesterol diet as a dietary admixture. In kind it is functional, organism-based. The method, boiled down:
(§1)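 Male Golden hamsters, 10 weeks old, were fed either a stock diet or a cholesterol diet. The compound was mixed into the diet at 0.0001%, 0.0003% or 0.001% and given for 14 days. Animals were housed individually at 23 ± 1 °C and were not fasted. Blood was taken from the orbital sinus, and plasma cholesterol was measured enzymatically.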

The test system of experiment [4] is Cricetinae gen. sp. Nature of the experiment: Plamsa cholesterol leval was measured in hamsters at 0.001% cholesterol diet as a dietary admixture. In kind it is functional, organism-based. The essentials: as §1
Experiment [5] deals with Cricetinae gen. sp. Nature of the experiment: Plamsa cholesterol leval was measured in hamsters at 0.0003% cholesterol diet as a dietary admixture. As to conditions: Mesocricetus auratus.

The structures appear in SMILES notation. Where “and” joins values, the source holds several entries; their conditions need not be identical. Equal values may be shown once.

`O=C(Nc1ccccc1F)Nc1cnc2ccc(Cl)cc2c1-c1ccccc1` had a concentration for half-maximal inhibition (IC50) in experiment [1] of 929 nM. Moreover, the inhibition in experiment [2] was 75%.

The compound `O=C(Nc1ccc(F)cc1F)Nc1cnc2ccc(Br)cc2c1-c1ccccc1` gave an inhibition in experiment [2] of 85.5%.

For `Cc1cc(C)c2ncc(NC(=O)Nc3ccc(F)cc3F)c(-c3ccccc3C)c2c1`, in experiment [1], the midpoint of inhibition, the IC50, lay at 12 nM. Also, the inhibition in experiment [2] stood at 98.5%.

In turn, `O=C(Nc1ccc(F)cc1F)Nc1cnc2ccc(C(F)(F)F)cc2c1-c1ccccc1` returned an inhibition in experiment [2] of 90.1%.

Compound `O=C(Nc1ccc(F)cc1F)Nc1cnc2ccc(Cl)cc2c1-c1ccccc1Cl` yielded an IC50 in experiment [1] of 21.2 nM. This compound also registered an inhibition in experiment [2] of 98%.

`Cc1ccc2ncc(NC(=O)Nc3ccc(F)cc3F)c(-c3ccccc3Cl)c2c1` yielded an IC50 in experiment [1] of 16.8 nM. The compound also registered an inhibition in experiment [2] of 98.5%.

As to `COc1ccc(NC(=O)Nc2cnc3ccc(Cl)cc3c2-c2ccccc2)c(OC)c1`, the concentration for half-maximal inhibition (IC50) in experiment [1] worked out at 864 nM. This compound also displayed an inhibition in experiment [2] of 47.6%.

`O=C(Nc1ccc(F)cc1)Nc1cnc2ccc(Cl)cc2c1-c1ccccc1` yielded an IC50 in experiment [1] of 800 nM. The compound also registered an inhibition in experiment [2] of 66.5%.

Turning to `Cc1cc2c(-c3ccccc3C)c(NC(=O)Nc3ccc(F)cc3F)cnc2cc1Cl`, the IC50 in experiment [1] stood at 9.3 nM. Also, the inhibition in experiment [2] came to 98.6%.

`COc1ccccc1-c1c(NC(=O)Nc2ccc(F)cc2F)cnc2ccc(Cl)cc12` had a concentration for half-maximal inhibition (IC50) in experiment [1] of 24 nM. For the same compound, the inhibition in experiment [2] stood at 98.2%.

The compound `Cc1cc(C)c2ncc(NC(=O)Nc3c(F)cc(F)cc3F)c(-c3ccccc3Cl)c2c1` came in with an IC50 in experiment [1] of 15 nM. Moreover, in experiment [2], the inhibition was found to be 97.3%.

Consider `CC(C)c1ccc2ncc(NC(=O)Nc3ccc(F)cc3F)c(-c3ccccc3)c2c1`, for which, in experiment [2], the inhibition was determined as 91.6%.

Compound `CC(C)c1ccc2ncc(NC(=O)Nc3ccc(F)cc3F)c(-c3ccccc3Cl)c2c1` displayed an IC50 in experiment [1] of 14 nM. Also, in experiment [2], the inhibition was found to be 99.3%.

Consider `Cc1cccc2ncc(NC(=O)Nc3ccc(F)cc3F)c(-c3ccccc3Cl)c12`, for which 149 nM corresponded to half-maximal inhibition in experiment [1] (IC50). This compound yielded an inhibition in experiment [2] of 87.3%.

As for `Cc1cc(C)c2ncc(NC(=O)Nc3c(C(C)C)cccc3C(C)C)c(-c3ccccc3Cl)c2c1`, the midpoint of inhibition in experiment [1], the IC50, lay at 28 nM. In experiment [2], this compound registered an inhibition of 98%.

For `Cc1cc(Cl)c2ncc(NC(=O)Nc3ccc(F)cc3F)c(-c3ccccc3Cl)c2c1`, the IC50 in experiment [1] was found to be 8.9 nM. In experiment [2], this compound yielded an inhibition of 97.6%.

`COc1ccc2ncc(NC(=O)Nc3ccc(F)cc3F)c(-c3ccccc3)c2c1` yielded an inhibition in experiment [2] of 85.9%.

With `O=C(Nc1ccccc1)Nc1cnc2ccc(Cl)cc2c1-c1ccccc1`, the IC50 in experiment [1] was > 1000 nM. Also, the inhibition in experiment [2] was 5%.

For `O=C(Nc1ccc(F)cc1F)Nc1cnc2ccc(Cl)cc2c1-c1ccc(Cl)cc1`, 534 nM corresponded to half-maximal inhibition in experiment [1] (IC50). Besides, in experiment [2], the inhibition was 77%.

As for `Cc1cc2ncc(NC(=O)Nc3ccc(F)cc3F)c(-c3ccccc3Cl)c2cc1C`, the Plasma cholesterol was 169 mg/dL and 279 mg/dL in the experiment on Cricetinae gen. sp. [3]; 95 mg/dL and 213 mg/dL in the experiment with Cricetinae gen. sp. [4]; 245 mg/dL in the experiment on Cricetinae gen. sp. [5]. The compound also displayed an IC50 in experiment [1] of 5.8 nM. The compound further gave an inhibition in experiment [2] of 99.6%.

Turning to `Cc1cc(Cl)cc2c(-c3ccccc3Cl)c(NC(=O)Nc3ccc(F)cc3F)cnc12`, inhibition in experiment [1] was half-maximal at 12 nM (IC50). In addition, the inhibition in experiment [2] turned out to be 97.6%.

Compound `Cc1ccccc1-c1c(NC(=O)Nc2ccc(F)cc2F)cnc2ccc(Cl)cc12` yielded a half-maximal inhibitory concentration (IC50) in experiment [1] of 28.7 nM. Further, in experiment [2], the inhibition was 97.2%.

Take `Cc1ccc2ncc(NC(=O)Nc3ccc(F)cc3F)c(-c3ccccc3)c2c1`: in experiment [2], the inhibition came to 84.5%.

Consider `Cc1ccc2ncc(NC(=O)Nc3ccc(F)cc3F)c(-c3ccccc3C)c2c1`, for which the 50% inhibitory concentration (IC50) in experiment [1] is 21.7 nM. Further, the inhibition in experiment [2] came to 96.9%.

`Cc1ccc(-c2c(NC(=O)Nc3ccc(F)cc3F)cnc3ccc(Cl)cc23)cc1` registered an IC50 in experiment [1] of 160 nM. Further, in experiment [2], the inhibition amounted to 87.4%.

The compound `CSc1ccc2ncc(NC(=O)Nc3ccc(F)cc3F)c(-c3ccccc3)c2c1` showed an inhibition in experiment [2] of 87.8%.

On to `O=C(Nc1ccc(F)cc1F)Nc1cnc2ccc(Cl)cc2c1-c1ccccc1`, for which inhibition in experiment [1] was half-maximal at 215 nM (IC50). In experiment [2], this compound had an inhibition of 88.3%.

`COc1ccc(-c2c(NC(=O)Nc3ccc(F)cc3F)cnc3ccc(Cl)cc23)cc1` yielded an IC50 in experiment [1] of 121 nM. For the same compound, the inhibition in experiment [2] came out at 92.7%.

Regarding `Cc1cc(C)c2ncc(NC(=O)Nc3ccc(F)cc3F)c(-c3ccccc3Cl)c2c1`, half-maximal inhibition in experiment [1] (IC50) required 9.2 nM. The compound further came in with an inhibition in experiment [2] of 98.9%.

`O=C(Nc1ccc(Cl)cc1)Nc1cnc2ccc(Cl)cc2c1-c1ccccc1` yielded a half-inhibitory concentration (IC50) in experiment [1] of 1300 nM. Besides, the inhibition in experiment [2] was found to be 51.5%.

`CCCCN(C(=O)Nc1ccc(F)cc1F)c1cnc2ccc(Cl)cc2c1-c1ccccc1`: in experiment [2], the inhibition worked out at 61.6%.

Turning to `O=C(Nc1ccc(F)cc1F)Nc1cnc2ccccc2c1-c1ccccc1Cl`, in experiment [1], it took 125 nM to reach half-maximal inhibition (IC50). In experiment [2], this compound yielded an inhibition of 91.8%.

`Cc1cc(C)c2nc(C)c(NC(=O)Nc3ccc(F)cc3F)c(-c3ccccc3Cl)c2c1`: the inhibition in experiment [2] was 85.4%.

Regarding `O=C(Nc1ccc(F)cc1F)Nc1cnc2ccc(Cl)cc2c1-c1cccc(Cl)c1`, the IC50 in experiment [1] was 90.6 nM. For the same compound, the inhibition in experiment [2] amounted to 88.5%.

As for `CN(C(=O)Nc1cnc2ccc(Cl)cc2c1-c1ccccc1)c1ccc(F)cc1F`, the IC50 in experiment [1] was > 1000 nM. The inhibition in experiment [2] was 9.4%.

For the compound `CCc1ccc2ncc(NC(=O)Nc3ccc(F)cc3F)c(-c3ccccc3Cl)c2c1`, half-maximal inhibition in experiment [1] (IC50) required 14 nM. This compound returned an inhibition in experiment [2] of 99.2%.
